Results on five molecules are retold here after ChEMBL document CHEMBL6177921, “Enhancing the antimycobacterial efficacy of pyridine-4-carbohydrazide: linkage to additional antimicrobial agents via oxocarboxylic acids” (RSC Med Chem, 2025).

One may read the MIC as the lowest concentration that inhibits growth of the organism.

Format in all cases: functional
The test system of assay [1] is Mycobacterium tuberculosis. Description: Antimycobacterial activity against multidrug sensitive Mycobacterium tuberculosis H37Rv CNCTC 331/88 assessed as bacterial growth inhibition incubated for 14 days by two-fold serial dilution method. The following applies: H37Rv CNCTC 331/88, 336 h, time 14 day.
Assay [2] has as its system Mycobacterium tuberculosis. The experiment in a line: Antimycobacterial activity against Mycobacterium tuberculosis H37Rv CNCTC 331/88 assessed as bacterial growth inhibition incubated for 21 days by two fold serial dilution method. The following applies: H37Rv CNCTC 331/88, 504 h, time 21 day.
Assay [3] has as its system Mycobacterium avium. Description: Antimycobacterial activity against INH/RIF/rifabutin/OFX/EMB resistant Mycobacterium avium CNCTC 330/88 assessed as bacterial growth inhibition incubated for 14 days by two-fold serial dilution method. Conditions: CNCTC 330/88, 336 h, time 14 day. The essentials:
(§1)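 M. avium CNCTC 330/88 (stock suspension dilution 10−5) grown in Šula's semisynthetic liquid medium; two-fold serial dilutions 1000 to 1 μM from DMSO stocks (final DMSO 1.0% v/v); final load 1.5 × 10^5 CFU mL−1; MIC read visually as lowest concentration giving complete growth inhibition after 14 and 21 days.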

Assay [4] has as its system Mycobacterium avium. The experiment in a line: Antimycobacterial activity against INH/RIF/rifabutin/OFX/EMB resistant Mycobacterium avium CNCTC 330/88 assessed as bacterial growth inhibition incubated for 21 days by two-fold serial dilution method. The following applies: CNCTC 330/88, 504 h, time 21 day. The procedure, abridged:
as §1

Assay [5] concerns Mycobacterium kansasii. Description: Antimycobacterial activity against INH/RIF/rifabutin/OFX/EMB Mycobacterium kansasii CNCTC 6509/96 clinical isolate assessed as bacterial growth inhibition incubated for 7 days by two-fold serial dilution method. Conditions: CNCTC 6509/96, 168 h, time 7 day. The procedure, abridged:
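Šula's liquid semisynthetic medium; M. kansasii clinical isolate 6509/96 used at stock dilution 10−4, final ~1.5 × 10^5 CFU mL−1. Two-fold dilutions ran 1000–1 μM with final DMSO 1.0% (v/v). MIC was read visually as complete growth inhibition after 7, 14 and 21 days.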

Assay [6] concerns Mycobacterium kansasii. Description: Antimycobacterial activity against multi-drug resistant Mycobacterium kansasii CNCTC 6509/96 clinical isolate assessed as bacterial growth inhibition incubated for 14 days by two-fold serial dilution method. Conditions: CNCTC 6509/96, 336 h, time 14 day. The procedure, abridged: (§2)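 M. kansasii clinical isolate 6509/96 (stock dilution 10−4) in Šula's semisynthetic liquid medium; two-fold serial dilutions 1000 to 1 μM, DMSO final 1.0% v/v; final load 1.5 × 10^5 CFU mL−1; MIC read visually as complete growth inhibition at 7, 14 and 21 days.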

The subject of assay [7] is Mycobacterium kansasii. The experiment in a line: Antimycobacterial activity against multi-drug resistant Mycobacterium kansasii clinical isolate CNCTC 6509/96 assessed as bacterial growth inhibition incubated for 21 days by two-fold serial dilution method. Conditions: CNCTC 6509/96, 504 h, time 21 day. The essentials: as §2
Assay [8] has as its system Candida albicans. The experiment in a line: Antifungal activity against Candida albicans ATCC 24443 measured after 24 to 48 hrs by microdilution broth method. The following applies: time 24-48 hrs. The procedure, abridged:
(§3)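 Yeast broth microdilution per EUCAST, slightly modified. Medium was RPMI-1640 with 2% glucose, MOPS-buffered to pH 7.0. Compounds were tested at 0.98–500 μM with final DMSO ≤1.0% (v/v). Inoculum came from 18–24 h cultures, final ~1–5 × 10^5 CFU mL−1. Plates were incubated statically, dark and humidified, at 35 ± 2 °C. MIC was read visually at 24 and 48 h (no visible growth).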

Assay [9] relates to Candida albicans. Description: Antifungal activity against Candida albicans CCM 8320 measured after 24 to 48 hrs by microdilution broth method. The following applies: time 24-48 hrs. The procedure, abridged: as §3
For orientation: Broth dilution looks for growth in wells or tubes with falling amounts of substance.

Assay [10] has as its system Pichia kudriavzevii. Description: Antifungal activity against Candida krusei ATCC 6258 measured after 24 to 48 hrs by microdilution broth method. The following applies: time 24-48 hrs. The essentials: as §3
Assay [11] concerns Pichia kudriavzevii. Description: Antifungal activity against Candida krusei CCM 8271 measured after 24 to 48 hrs by microdilution broth method. The following applies: time 24-48 hrs. The essentials:
as §3

Assay [12] relates to Candida parapsilosis. Description: Antifungal activity against Candida parapsilosis ATCC 22019 measured after 24 to 48 hrs by microdilution broth method. Conditions: Lodderomyces parapsilosis, time 24-48 hrs. The essentials: as §3
The subject of assay [13] is Candida parapsilosis. The experiment in a line: Antifungal activity against Candida parapsilosis CCM 8260 measured after 24 to 48 hrs by microdilution broth method. The following applies: Lodderomyces parapsilosis, time 24-48 hrs. The procedure, abridged: as §3
The test system of assay [14] is Candida tropicalis. The experiment in a line: Antifungal activity against Candida tropicalis ATCC 750 measured after 24 to 48 hrs by microdilution broth method. Conditions: time 24-48 hrs. The essentials:
as §3

Assay [15] deals with Candida tropicalis. The experiment in a line: Antifungal activity against Candida tropicalis CCM 8264 measured after 24 to 48 hrs by microdilution broth method. Conditions: time 24-48 hrs. The procedure, abridged: as §3
The test system of the next assay is Aspergillus fumigatus. Description: Antifungal activity against Aspergillus fumigatus ATCC 204305 measured after 24 to 48 hrs by microdilution broth method. Conditions: time 24-48 hrs. The procedure, abridged:
(§4)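 Filamentous fungi tested by broth microdilution per EUCAST with minor changes. Compounds were tested at 0.98–500 μM with final DMSO ≤1.0% (v/v). Plates were incubated statically, dark and humidified, at 35 ± 2 °C for 24 and 48 h. MIC was the lowest concentration showing no visible growth.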

The next assay deals with Aspergillus flavus. The experiment in a line: Antifungal activity against Aspergillus flavus CCM 8363 measured after 24 to 48 hrs by microdilution broth method. The following applies: time 24-48 hrs. The procedure, abridged:
as §4

In another assay the test system is Lichtheimia corymbifera. Description: Antifungal activity against Lichtheimia corymbifera CCM 8077 measured after 24 to 48 hrs by microdilution broth method. Conditions: time 24-48 hrs. The essentials: as §4
For assay [16], the system named is Trichophyton interdigitale. The experiment in a line: Antifungal activity against Trichophyton interdigitale ATCC 9533 measured after 24 to 48 hrs by microdilution broth method. Conditions: time 24-48 hrs.
The test system of assay [17] is Trichophyton interdigitale. Description: Antifungal activity against Trichophyton interdigitale CCM 8377 measured after 24 to 48 hrs by microdilution broth method. Conditions: time 24-48 hrs.

Structures are written as SMILES. In brackets after ≈: the same amount, converted by molar mass.

In the case of `C/C(=N\NC(=O)c1ccncc1)C(=O)Nc1ccc(Oc2ccc(Cl)cc2)cc1`, the MIC in [1] was determined as 0.5 µM (≈ 0.204 µg/mL); in assay [2], 0.5 µM (≈ 0.204 µg/mL); in the assay with Mycobacterium avium [3], 500 µM (≈ 204 µg/mL); in the assay with Mycobacterium avium [4], 500 µM (≈ 204 µg/mL); with Mycobacterium kansasii [5], 1 µM (≈ 0.409 µg/mL); with Mycobacterium kansasii [6] it was 2 µM (≈ 0.818 µg/mL). Further, the MIC in the assay with Mycobacterium kansasii [7] was 4 µM (≈ 1.64 µg/mL); in the assay with Candida albicans [8] it was > 500 µM; against Candida albicans [9], > 500 µM; against Pichia kudriavzevii [10], > 500 µM; in the assay on Pichia kudriavzevii [11], > 500 µM; against Candida parapsilosis [12] it was > 500 µM. Besides, the minimum inhibitory concentration (MIC) in the assay on Candida parapsilosis [13], in the assay on Candida tropicalis [14], with Candida tropicalis [15], against Aspergillus fumigatus, in the assay on Aspergillus flavus and in the assay on Lichtheimia corymbifera was > 500 µM each time. For the same molecule, the minimal inhibitory concentration (MIC) in assay [16] and in assay [17] was > 500 µM throughout.

As for `C/C(=N\NC(=O)c1ccncc1)C(=O)Nc1ccc(S(=O)(=O)Nc2ncccn2)cc1`, the MIC in assay [1] was 2 µM (≈ 0.879 µg/mL); in [2] it was 2 µM (≈ 0.879 µg/mL); with Mycobacterium avium [3], 1000 µM (≈ 439 µg/mL); in the assay on Mycobacterium avium [4], ≥ 1000 µM; in the assay on Mycobacterium kansasii [5], 32 µM (≈ 14.1 µg/mL); in the assay on Mycobacterium kansasii [6] it was 64 µM (≈ 28.1 µg/mL). The minimum inhibitory concentration (MIC) in the assay on Mycobacterium kansasii [7] is 64 µM (≈ 28.1 µg/mL); with Candida albicans [8], > 500 µM; against Candida albicans [9] it was > 500 µM; against Pichia kudriavzevii [10], > 500 µM; against Pichia kudriavzevii [11], > 500 µM; against Candida parapsilosis [12] it was > 500 µM. Further, the MIC with Candida parapsilosis [13], against Candida tropicalis [14], with Candida tropicalis [15], with Aspergillus fumigatus, in the assay on Aspergillus flavus and in the assay with Lichtheimia corymbifera was > 500 µM throughout. Also, the MIC in [16] and in assay [17] was > 500 µM in each case.

On to `C/C(=N\NC(=O)c1ccncc1)C(=O)Nc1ccccc1Oc1ccccc1`, for which the MIC in assay [1] is 0.25 µM (≈ 0.0936 µg/mL); in assay [2], 0.5 µM (≈ 0.187 µg/mL); in the assay on Mycobacterium avium [3], ≥ 1000 µM; with Mycobacterium avium [4], ≥ 1000 µM; in the assay on Mycobacterium kansasii [5], 4 µM (≈ 1.5 µg/mL); in the assay on Mycobacterium kansasii [6], 8 µM (≈ 3 µg/mL). Moreover, the MIC in the assay with Mycobacterium kansasii [7] is 16 µM (≈ 5.99 µg/mL); in the assay on Candida albicans [8] it was > 500 µM; against Candida albicans [9], > 500 µM; against Pichia kudriavzevii [10], > 500 µM; in the assay on Pichia kudriavzevii [11] it was > 500 µM; in the assay on Candida parapsilosis [12], > 500 µM. In addition, the MIC against Candida parapsilosis [13], with Candida tropicalis [14], with Candida tropicalis [15], in the assay with Aspergillus fumigatus, with Aspergillus flavus and against Lichtheimia corymbifera was > 500 µM each time. Also, the minimal inhibitory concentration (MIC) in assay [16] and in assay [17] was > 500 µM in each case.

On to `C/C(=N\NC(=O)c1ccncc1)C(=O)Nc1ccc(S(=O)(=O)Nc2nc(C)cc(C)n2)cc1`, for which the MIC was found to be 1 µM (≈ 0.468 µg/mL) in [1]; 1 µM (≈ 0.468 µg/mL) in assay [2]; 500 µM (≈ 234 µg/mL) in the assay with Mycobacterium avium [3]; 500 µM (≈ 234 µg/mL) with Mycobacterium avium [4]; 16 µM (≈ 7.48 µg/mL) in the assay with Mycobacterium kansasii [5]; 32 µM (≈ 15 µg/mL) in the assay on Mycobacterium kansasii [6]. Further, the MIC in the assay on Mycobacterium kansasii [7] was 32 µM (≈ 15 µg/mL); against Candida albicans [8] it was > 500 µM; against Candida albicans [9], > 500 µM; in the assay with Pichia kudriavzevii [10], > 500 µM; against Pichia kudriavzevii [11], > 500 µM; against Candida parapsilosis [12] it was > 500 µM. Besides, the MIC with Candida parapsilosis [13], against Candida tropicalis [14], against Candida tropicalis [15], in the assay on Aspergillus fumigatus, in the assay on Aspergillus flavus and in the assay on Lichtheimia corymbifera was > 500 µM in each case. Besides, the MIC in assay [16] and in assay [17] was > 500 µM throughout.

In the case of `COc1ccc(NS(=O)(=O)c2ccc(NC(=O)/C(C)=N/NC(=O)c3ccncc3)cc2)nn1`, the MIC was 1 µM (≈ 0.469 µg/mL) in assay [1]; 1 µM (≈ 0.469 µg/mL) in assay [2]; ≥ 1000 µM in the assay with Mycobacterium avium [3]; ≥ 1000 µM in the assay on Mycobacterium avium [4]; 32 µM (≈ 15 µg/mL) with Mycobacterium kansasii [5]; 32 µM (≈ 15 µg/mL) in the assay with Mycobacterium kansasii [6]. Moreover, the MIC with Mycobacterium kansasii [7] was 32 µM (≈ 15 µg/mL); in the assay on Candida albicans [8] it was > 500 µM; in the assay with Candida albicans [9] it was > 500 µM; in the assay on Pichia kudriavzevii [10], > 500 µM; in the assay with Pichia kudriavzevii [11] it was > 500 µM; against Candida parapsilosis [12], > 500 µM. The minimal inhibitory concentration (MIC) with Candida parapsilosis [13], with Candida tropicalis [14], against Candida tropicalis [15], against Aspergillus fumigatus, against Aspergillus flavus and against Lichtheimia corymbifera was > 500 µM throughout. The minimal inhibitory concentration (MIC) in assay [16] and in [17] was > 500 µM throughout.
